# Compound activity: PubChem, several laboratories
# ABHD5-PLIN5 inh = blocks binding of human ABHD5 to perilipin-5 | AID 602281 | Q00G26+Q8WTS1 | Split G. princeps luciferase complementation, luminescence, 4 h | inhibition, % at 4 µM | actives 0.78% (n = 360,000);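 active = inhibition above the mean inhibition across every tested compound plus 3 SD, cut at about 22% in these data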
# Target sequence (Q00G26 whole entry, looked up): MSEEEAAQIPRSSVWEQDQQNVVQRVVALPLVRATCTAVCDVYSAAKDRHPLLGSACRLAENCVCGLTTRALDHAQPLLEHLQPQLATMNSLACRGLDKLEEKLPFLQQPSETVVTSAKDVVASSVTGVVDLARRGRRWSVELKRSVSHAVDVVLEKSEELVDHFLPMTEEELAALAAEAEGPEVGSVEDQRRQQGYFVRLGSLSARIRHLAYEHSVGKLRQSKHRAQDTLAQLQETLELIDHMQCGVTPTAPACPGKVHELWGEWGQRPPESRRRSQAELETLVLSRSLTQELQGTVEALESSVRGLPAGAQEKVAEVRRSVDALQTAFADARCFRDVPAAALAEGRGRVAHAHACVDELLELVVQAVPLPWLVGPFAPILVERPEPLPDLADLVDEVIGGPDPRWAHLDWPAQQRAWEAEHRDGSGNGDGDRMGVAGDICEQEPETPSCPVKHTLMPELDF
# Target sequence (Q8WTS1 whole entry, looked up): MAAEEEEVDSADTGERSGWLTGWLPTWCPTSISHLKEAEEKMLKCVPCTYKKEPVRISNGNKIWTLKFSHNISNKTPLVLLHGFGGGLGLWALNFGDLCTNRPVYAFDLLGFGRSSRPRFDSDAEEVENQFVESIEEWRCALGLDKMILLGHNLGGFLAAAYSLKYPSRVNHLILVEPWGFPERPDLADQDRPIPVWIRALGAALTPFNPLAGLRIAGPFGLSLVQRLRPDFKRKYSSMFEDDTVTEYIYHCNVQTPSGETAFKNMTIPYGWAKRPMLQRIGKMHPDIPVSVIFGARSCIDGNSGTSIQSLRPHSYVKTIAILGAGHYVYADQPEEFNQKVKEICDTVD
# B2AR ag = agonists of human beta-2 adrenergic receptor inducing internalization. response, % (no concentration beside the values). actives 0.43% (n = 340,000). Am2.2-beta2AR cells, FAP receptor internalization, flow cytometry;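 active = response above a set limit, near 3 SD of response in nonfluorescent compounds, cut at about 42% in these data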
# MC4R barr agon = activates human MC4R beta-arrestin recruitment; P32245; U2OS MC4R beta-arrestin complementation, luminescence; percent of melanotan II response, DMSO zero; activation, % at 8.9 µM; actives 0.98% (n = 360,000); AID 540308;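 active = activation above a per-plate cutoff, the mean activation of sample wells on that plate plus 3 SD, cut at about 8% in these data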
# MC4R antagonist = blocks human MC4R cAMP signaling | inhibition, % at 6.5 µM | actives 0.48% (n = 360,000) | P32245 | MC4R-expressing cells, MTII-stimulated cAMP, LANCE TR-FRET | AID 540295;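 active = inhibition above its plate's cutoff, the mean of tested wells on that plate plus 3 SD, cut at about 29% in these data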
#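 Assay system: U2OS cells stably expressing human melanocortin 4 receptor (MC4R) / Dosing: 6.5 µM / Timing: compound 30 min, challenge 1 h, detection 1 h / Measured by: Eu-cAMP/anti-cAMP TR-FRET, emission 671 nm / Replicates: singlicate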
# PfG6PD inh = PfG6PD (Plasmodium falciparum) enzyme inhibition; PfGluPho enzyme, NADPH resazurin-diaphorase fluorescence; inhibition, % at 20 µM; actives 0.78% (n = 350,000);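 active = inhibition reaching at least a set limit at 20 µM in the primary screen, cut at about 59% in these data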
# MC4R barr conf = human MC4R beta-arrestin agonism confirmation | shares compounds with MC4R barr agon | U2OS MC4R beta-arrestin recruitment, luminescence; scaled DMSO 0%, Melanotan II 100% | activation, % at 8.9 µM | actives 31% (n = 2,400) | AID 602192;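 active = mean activation across replicates above the hit cutoff set in the earlier primary screen, cut at about 8% in these data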
# MOR-DOR barr ag = activates mu-delta opioid heterodimer, MC4R agonist counter-screen | activation, % at 9.2 µM | shares compounds with MC4R barr agon | actives 5.8% (n = 2,400) | U2OS PathHunter beta-arrestin, beta-gal luminescence; percent of deltorphin B response, DMSO zero;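 active = mean activation across replicates exceeds the hit threshold derived in the earlier primary screen, cut at about 18% in these data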
# Hits are given with their value; - = inactive; . = no result given; ! = a repeat was not active. This is a sample that favours compounds with a hit; in the whole collection about 3% have one here.
SMILES,ABHD5-PLIN5 inh,B2AR ag,MC4R barr agon,MC4R antagonist,PfG6PD inh,MC4R barr conf,MOR-DOR barr ag
COc1cc2c(cc1OC)C(c1ccc(-c3ccc(Cl)cc3Cl)o1)=NCC2,-,-,11.8,-,-,-,-
CNC(=O)/C(C#N)=C/c1ccc(-c2ccc(Cl)cc2)o1,-,-,14.3,-,-,41.2,-
COc1ccccc1-c1cc(NC=O)c2ncc(-c3ccc(F)cc3)n2c1,-,.,17.5,-,.,17.7,-
Cc1cc(C)cc(NC(=O)CSc2cc(C(=O)c3nccn3C)c3ccccc3n2)c1,-,-,9.8,-,-,-,-
O=C(Nc1nc2cc3c(cc2s1)OCO3)c1ccc(N2C(=O)CCC2=O)cc1,-,-,12,-,-,-,-
CCN(CC)CCOCCOc1ccccc1F,-,-,-,-,-,.,.
Cc1ccc(CSCC(=O)N(C)CC(=O)Nc2ccc(Cl)c(Cl)c2)cc1,-,-,-,-,-,.,.
COc1cc(OC)c(C2C(C#N)=C(C)NC(C)=C2C#N)c(C(=O)O)c1,-,-,-,-,-,.,.
Cc1cc2c(cc1C)C(c1ccccc1OC(C)C)CC(=O)N2 (configuration not stated),-,-,-,-,-,.,.
COc1cccc(-c2ccc(C#N)c(SCC(=O)NCCc3cccc(Cl)c3)n2)c1,-,-,13.0,-,-,18.0,20.2
O=[N+]([O-])c1ccc(-c2ccc(/C=N/c3c(-c4ccco4)nc4ccccn34)o2)cc1,-,-,12.6,-,-,9.2,-
O=C(Cc1cccc2ccccc12)NN=Cc1ccc2c(c1)CCC2,-,.,13,-,-,-,-
OC(c1ccc(Cl)c(F)c1)c1ncc(-c2cccc3ccccc23)[nH]1 (configuration not stated),-,.,-,-,.,.,.
Cc1cc(OCC(O)CN2CCCC2)cc(C)c1Cl (configuration not stated),-,-,-,-,-,.,.
Cc1ccc(C(=O)N(Nc2nc3ccccc3s2)C(=O)c2ccc(C)cc2)cc1,-,-,24.6,-,-,13.6,-
Cc1n[nH]c(=S)n1/N=C/c1ccc(-c2ccccc2[N+](=O)[O-])o1,-,-,-,-,-,.,.
COc1ccc(NC(=O)c2ccc(F)c(F)c2)c2ccccc12,-,-,21,-,-,-,-
CC(CN1CCCCC1)OC(=O)c1ccco1 (configuration not stated),-,-,-,-,-,.,.
CCCCNS(=O)(=O)c1ccc(NC(=O)C2c3ccccc3Oc3ccccc32)cc1,-,-,13,-,-,13,-
O=C(NN=Cc1ccc2c(c1)CCC2)c1cccc([N+](=O)[O-])c1,-,.,22,-,-,13,-
Cc1ccc(S(=O)(=O)CC(=O)N2CCN(c3cccc(C(F)(F)F)c3)CC2)cc1,-,-,-,-,-,.,.
Cc1ccc(-c2csc(NC(=O)CSc3ncn(-c4ccccc4)n3)n2)cc1,-,-,11,-,-,-,-
COc1cc(OC)c(OC)cc1/C=C(\C#N)C(=O)NCc1cccs1,-,-,-,-,-,.,.
CNS(=O)(=O)c1cccc(C(=O)OCC(=O)Nc2ccc(-c3nc4ccc(C)cc4s3)cc2)c1,-,-,15.6,-,-,-,-
NC(=S)N/N=C/c1cc([N+](=O)[O-])ccc1OCCOc1ccccc1,-,-,16,-,-,-,-
SMILES,ABHD5-PLIN5 inh,B2AR ag,MC4R barr agon,MC4R antagonist,PfG6PD inh,MC4R barr conf,MOR-DOR barr ag
Cc1cc(Cl)cc2sc(NC(=O)c3ccco3)nc12,-,-,11,-,-,-,-
O=C(COC(=O)/C=C/c1ccc([N+](=O)[O-])cc1)NC(=O)NC1CCCCC1,-,-,19.2,-,-,-,-
C=C(C)c1cccc(C(C)(C)NC(=O)NCc2ccc(OC)cc2)c1,-,-,17,-,-,-,-
O=C(COC(=O)c1cccnc1Nc1ccccc1F)NCc1ccc2c(c1)OCO2,-,-,10.5,-,-,-,-
Cn1nc(C(=O)Nc2cccc(Cl)c2)cc1C(=O)Nc1cccc(Cl)c1,-,-,14,-,-,-,-
CCOC(=O)C1(Cc2cccc(Cl)c2)CCCN(C(=O)c2cc(C(C)C)nn2C)C1 (configuration not stated),-,-,-,-,-,.,.
COc1cccc(CNC(=O)[C@@H]2CCCN2C(=O)[C@H]2CCCCN2C(=O)c2cccc(OC)c2)c1,-,.,.,.,.,.,.
O=C(Nc1ccc(C(=O)O)cc1)/C(=C\c1ccc2c(c1)OCO2)NC(=O)c1ccccc1Cl,-,.,-,-,-,.,.
CCc1ccc(NC(=O)COC(=O)c2nc3nc(C)cc(C)n3n2)cc1,-,-,-,-,-,.,.
O=C(Nc1nc2cc3c(cc2s1)OCO3)c1cccc(N2C(=O)CCC2=O)c1,-,-,-,-,-,.,.
CC(C)Oc1ccc(C(=O)Nc2ccc(NC(=O)c3ccco3)c(Cl)c2)cc1,-,-,-,-,-,.,.
COc1ccc(Nc2oc(-c3ccc(Cl)cc3)nc2C#N)cc1,-,-,18,-,-,-,-
COc1cc(F)ccc1-c1csc(C(O)c2ccc(F)cc2)n1 (configuration not stated),-,.,14,-,.,-,-
CC(=O)c1nn(-c2ccc(Cl)cc2)cc1C(=O)c1ccc(C)cc1,-,-,21,-,-,13,-
O=C1S/C(=C\c2ccc(N3CCOCC3)o2)C(=O)N1c1ccccc1,-,-,-,-,-,.,.
CCN(CC)C(=O)Oc1nnc(SC(C)C)n1-c1ccc(Cl)cc1,-,-,-,-,-,.,.
OC(c1cccc(F)c1)c1ncc(-c2ccc(Oc3ccccc3)cc2)[nH]1 (configuration not stated),-,.,10,-,.,-,-
CC(=O)c1cccc(NS(=O)(=O)c2ccc(N/C=C/C(=O)c3ccc(F)cc3)cc2)c1,-,-,-,-,-,.,.
COc1ccc(CC(=O)NC(C)c2nnc(SCCOc3ccc(OC)cc3)n2C)cc1 (configuration not stated),-,-,-,-,-,.,.
Cc1ccc(Cl)cc1NC(=O)c1ccccc1OCC(=O)Nc1ccc(Cl)cc1,-,-,15,-,-,8.2,-
Cc1ccc(CNC(=O)C2CCN(c3nn4c(=O)cc(C)nc4s3)CC2)cc1,-,-,-,-,-,.,.
CS(=O)(=O)N1CCN(c2ccccc2NC(=O)CSc2ccc(Cl)cc2)CC1,-,-,-,-,-,.,.
COc1cc(SC)ccc1C(=O)Nc1ccccc1C#N,-,-,12.1,-,-,-,-
CN(C)c1ccccc1-c1cc(NC=O)c2ncc(-c3cccc(C(F)(F)F)c3)n2c1,-,.,26.9,-,.,27.0,-
COC(=O)c1c(C)[nH]c(C(=O)OCc2ccc(F)cc2)c1C,-,-,12,-,-,-,-
